Measured values: ChEMBL document CHEMBL2169742, “Design, synthesis, and biological evaluation of novel transrepression-selective liver X receptor (LXR) ligands with 5,11-dihydro-5-methyl-11-methylene-6H-dibenz[b,e]azepin-6-one skeleton” (J Med Chem, 2012)
pIC50: −log10 of the molar value.

Experiments:
[1] = biological target: T1, Peroxisome proliferator-activated receptor gamma (Homo sapiens) (UniProt P37231); assay: Agonist activity at human Gal4-fused PPARgamma assessed as luciferase activity at 10 uM by reporter gene assay relative to control; type: functional
T1 sequence (whole entry): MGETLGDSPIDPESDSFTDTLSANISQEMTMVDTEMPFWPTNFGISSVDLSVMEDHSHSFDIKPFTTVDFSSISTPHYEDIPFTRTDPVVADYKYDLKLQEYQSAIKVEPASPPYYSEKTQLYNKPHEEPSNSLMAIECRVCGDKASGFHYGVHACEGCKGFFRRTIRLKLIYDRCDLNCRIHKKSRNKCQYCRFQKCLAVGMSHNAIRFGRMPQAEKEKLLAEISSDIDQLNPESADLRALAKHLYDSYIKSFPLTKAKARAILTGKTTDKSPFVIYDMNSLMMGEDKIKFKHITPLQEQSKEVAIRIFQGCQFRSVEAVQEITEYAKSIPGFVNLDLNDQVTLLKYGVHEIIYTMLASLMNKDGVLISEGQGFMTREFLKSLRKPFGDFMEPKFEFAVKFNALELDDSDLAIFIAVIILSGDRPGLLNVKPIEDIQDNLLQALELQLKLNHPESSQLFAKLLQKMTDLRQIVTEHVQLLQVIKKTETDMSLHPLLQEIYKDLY

[2] = biological target: T2, Oxysterols receptor LXR-alpha (Homo sapiens) (UniProt Q13133); assay: Transactivational antagonist activity at human LXRalpha transfected in HEK293 cells coexpressing CMX-Gal4N-SMRT assessed as SMRT recruitment after 16 hrs by reporter gene assay; type: functional, cell-based
T2 sequence (whole entry): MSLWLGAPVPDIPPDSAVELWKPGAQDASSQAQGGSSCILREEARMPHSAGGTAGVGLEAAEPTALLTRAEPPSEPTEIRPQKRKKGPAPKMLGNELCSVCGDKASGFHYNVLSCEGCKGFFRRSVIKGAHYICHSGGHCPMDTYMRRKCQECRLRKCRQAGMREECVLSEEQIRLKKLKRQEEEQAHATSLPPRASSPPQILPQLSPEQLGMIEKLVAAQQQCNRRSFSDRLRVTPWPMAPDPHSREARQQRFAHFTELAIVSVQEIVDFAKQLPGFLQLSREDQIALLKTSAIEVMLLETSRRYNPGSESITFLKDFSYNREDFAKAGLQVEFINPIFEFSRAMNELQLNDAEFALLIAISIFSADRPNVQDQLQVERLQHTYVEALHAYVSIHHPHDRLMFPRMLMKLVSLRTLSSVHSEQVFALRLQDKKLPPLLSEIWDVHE
Summary of the method: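 Mammalian two-hybrid in HEK293 cells by calcium phosphate cotransfection: CMX-VP16N-hLXRα, Gal4N-fused SRC1, DRIP205, NCoR or SMRT (15 ng), tk-MH100×4-luc (50 ng) and CMX-β-gal (10 ng). Compound or DMSO added 8 h after transfection for 16 h. Luciferase was normalized to β-galactosidase, in triplicate.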

[3] = biological target: T3, Oxysterols receptor LXR-alpha (Homo sapiens, UniProt Q13133); assay: Transactivational antagonist activity at human LXRalpha transfected in HEK293 cells expressing CMX-Gal4N assessed as inhibition of T1317-induced luciferase activity after 16 hrs by reporter gene assay; type: functional, cell-based
T3 sequence (Q13133 whole entry): T2 sequence (whole entry)

[4] = biological target: T3, Oxysterols receptor LXR-alpha; assay: Transactivational agonist activity at human LXRalpha transfected in HEK293 cells expressing CMX-Gal4N assessed as luciferase activity at 30 uM after 16 hrs by reporter gene assay; type: cell-based; settings: hek293, 16 h

Activity [1]: 20%
Activity [2]: Dose-dependent effect
pIC50 [3]: < 4.52
Activity [4]: Not Active
Structure (SMILES): C=C1c2ccccc2C(=O)N(C)c2ccc(CC)cc21
